Measurements reported in ChEMBL document CHEMBL3272019, “Synthesis and some properties and antitumor effects of the actinomycin lactam analog, (di(1-L-alpha, beta-diaminopropionic))actinomycin D1” (1976).
Values after ≈ are worked out from the molar mass of the structure shown. Active and inactive are the calls of the source. No cut-off for these calls is given here.

What was measured:
Calf thymus DNA [1] = test: Binding affinity to calf thymus DNA at 25 uM by visible and near-UV CD spectrophotometry; assay type: nucleic-acid assay; settings: Bos taurus
In short: (§1)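 CD spectra, visible and near-UV, of 25.0 µM drug alone and with DNA (calf thymus or PM2, 0.52 mM as nucleotide phosphorus) in 0.01 M sodium phosphate, pH 7.0. Recorded at about 23° in tandem 1-cm cylindrical quartz cells. Drug concentration was set spectrophotometrically at 440 nm.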

[2] = test system: Pseudoalteromonas phage PM2; test: Binding affinity to bacteriophage PM2 DNA at 25 uM by visible and near-UV CD spectrophotometry; in short: as §1
Calf thymus DNA [3] = test: Binding affinity to calf thymus DNA at 37.1 uM by visible and near-UV CD spectrophotometry; assay type: nucleic-acid assay; settings: Bos taurus
In short: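 Visible/near-UV CD of 37.1 µM drug, free and with calf thymus DNA at 0.53 mM nucleotide phosphorus, in 0.01 M sodium phosphate pH 7.0 at about 23°. Tandem 1-cm quartz cells were used. Concentration was fixed from absorbance at 440 nm (ε 23585 M⁻¹ cm⁻¹).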

Bacillus subtilis = test: Antibacterial activity against Bacillus subtilis Marburg assessed as growth inhibition; assay type: functional
Staphylococcus aureus = test: Antibacterial activity against Penicillin-resistant Staphylococcus aureus assessed as growth inhibition; assay type: functional
Sarcina = test: Antibacterial activity against Sarcina subflava assessed as growth inhibition; assay type: functional
L1210 [4] = test: Antitumor activity against mouse L1210 cells allografted in BDF1 mouse assessed as mean survival time at 0.0125 mg/kg/injection, ip administered daily for 9 days (reference value: 9.6 days); assay type: functional; settings: route intraperitoneal
L1210 [5] = test: Antitumor activity against mouse L1210 cells allografted in BDF1 mouse assessed as mean survival time at 0.15 mg/kg/injection, ip administered intermittently on days 1, 5 and 9 (reference value: 9.6 days); assay type: functional; settings: route intraperitoneal
L1210 [6] = test: Antitumor activity against mouse L1210 cells allografted in BDF1 mouse assessed as mean survival time at 0.2 mg/kg/injection, ip administered as single dose (reference value: 9.6 days); assay type: functional; settings: route intraperitoneal
L1210 [7] = test: Antitumor activity against mouse L1210 cells allografted in BDF1 mouse assessed as increase in life span at 0.0125 mg/kg/injection, ip administered daily for 9 days; assay type: functional; settings: 216 h, route intraperitoneal
L1210 [8] = test: Antitumor activity against mouse L1210 cells allografted in BDF1 mouse assessed as increase in lifespan at 0.15 mg/kg/injection, ip administered intermittently on days 1, 5 and 9; assay type: functional; settings: route intraperitoneal
L1210 [9] = test: Antitumor activity against mouse L1210 cells allografted in BDF1 mouse assessed as increase in life span at 0.2 mg/kg/injection, ip administered as single dose; assay type: functional; settings: route intraperitoneal
P388 [10] = test: Antitumor activity against mouse P388 cells allografted in BDF1 mouse assessed as mean survival time at 0.1 mg/kg/injection, ip administered daily for 9 days (reference value: 10.5 days); assay type: functional; settings: route intraperitoneal
In short: (§2)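 P388 leukaemia: 10⁶ cells implanted ip on day 0 into groups of eight male BDF mice. Dosing was ip daily on days 1–9, on days 1, 5 and 9, or as a single day-1 dose, over four- to fivefold dose ranges. Median survival time (range of deaths) and percent increase in life-span were recorded, with survivors/total counted at day 60.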

P388 [11] = test: Antitumor activity against mouse P388 cells allografted in BDF1 mouse assessed as mean survival time at 0.15 mg/kg/injection, ip administered intermittently on days 1, 5 and 9 (reference value: 10.5 days); assay type: functional; settings: route intraperitoneal; in short: as §2
P388 [12] = test: Antitumor activity against mouse P388 cells allografted in BDF1 mouse assessed as mean survival time at 0.2 mg/kg/injection, ip administered as single dose (reference value: 10.5 days); assay type: functional; settings: route intraperitoneal; in short: as §2
P388 [13] = test: Antitumor activity against mouse P388 cells allografted in BDF1 mouse assessed as increase in life span at 0.1 mg/kg/injection, ip administered daily for 9 days measured on day 60; assay type: functional; settings: route intraperitoneal; in short: as §2
P388 [14] = test: Antitumor activity against mouse P388 cells allografted in BDF1 mouse assessed as increase in life span at 0.15 mg/kg/injection, ip administered intermittently on days 1, 5 and 9 measured on day 60; assay type: functional; settings: 1440 h, route intraperitoneal; in short: as §2
P388 [15] = test: Antitumor activity against mouse P388 cells allografted in BDF1 mouse assessed as increase in life span at 0.2 mg/kg/injection, ip administered as single dose measured on day 60; assay type: functional; settings: 1440 h, route intraperitoneal; in short: as §2
B16 [16] = test: Antitumor activity against mouse B16 cells allografted in BDF1 mouse assessed as mean survival time at 0.05 mg/kg/injection, ip administered daily for 9 days (reference value: 28 days); assay type: functional; settings: route intraperitoneal
In short: (§3)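 B16 melanoma in mice, standard screening method. Schedules were daily on days 1–9, on days 1, 5 and 9, or a single day-1 injection, each over a four- to fivefold dose range. Survival time (range of individual deaths) was recorded, percent increase in life-span computed against untreated controls, and survivors tallied.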

B16 [17] = test: Antitumor activity against mouse B16 cells allografted in BDF1 mouse assessed as mean survival time at 0.075 mg/kg/injection, ip administered intermittently on days 1, 5 and 9 (reference value: 28 days); assay type: functional; settings: route intraperitoneal; in short: as §3
B16 [18] = test: Antitumor activity against mouse B16 cells allografted in BDF1 mouse assessed as mean survival time at 0.05 mg/kg/injection, ip administered as single dose (reference value: 28 days); assay type: functional; settings: route intraperitoneal; in short: as §3
B16 [19] = test: Antitumor activity against mouse B16 cells allografted in BDF1 mouse assessed as increase in life span at 0.05 mg/kg/injection, ip administered daily for 9 days measured on day 60; assay type: functional; settings: route intraperitoneal; in short: as §3
B16 [20] = test: Antitumor activity against mouse B16 cells allografted in BDF1 mouse assessed as increase in life span at 0.075 mg/kg/injection, ip administered intermittently on days 1, 5 and 9 measured on day 60; assay type: functional; settings: 1440 h, route intraperitoneal; in short: as §3
B16 [21] = test: Antitumor activity against mouse B16 cells allografted in BDF1 mouse assessed as increase in life span at 0.05 mg/kg/injection, ip administered as single dose measured on day 60; assay type: functional; settings: 1440 h, route intraperitoneal; in short: as §3

## Cc1c2oc3c(C)ccc(C(=O)N[C@H]4CNC(=O)[C@H](C(C)C)N(C)C(=O)CN(C)C(=O)[C@@H]5CCCN5C(=O)[C@@H](C(C)C)NC4=O)c3nc-2c(C(=O)N[C@H]2CNC(=O)[C@H](C(C)C)N(C)C(=O)CN(C)C(=O)[C@@H]3CCCN3C(=O)[C@@H](C(C)C)NC2=O)c(N)c1=O
Calf thymus DNA [1]
  Activity: Active
[2]
  Activity: Active
Calf thymus DNA [3]
  Activity: Active
Bacillus subtilis
  MIC: 0.9 µg/mL (≈ 0.734 µM)
Bacillus subtilis; read-out: ID50 (the source's name)
  IC50: 0.4 µg/mL (≈ 0.326 µM)
Staphylococcus aureus
  MIC: 0.35 µg/mL (≈ 0.286 µM)
Sarcina
  MIC: 0.35 µg/mL (≈ 0.286 µM)
L1210 [4]
  MST: 11.2 days
L1210 [5]
  MST: 11 days
L1210 [6]
  MST: 11.8 days
L1210 [7]
  ILS at 0.0125 mg/kg: 17%
L1210 [8]
  ILS at 0.15 mg/kg: 14%
L1210 [9]
  ILS at 0.2 mg/kg: 22%
P388 [10]
  MST: 14.5 days
P388 [11]
  MST: 14 days
P388 [12]
  MST: 14 days
P388 [13]
  ILS at 0.1 mg/kg: 38%
P388 [14]
  ILS at 0.15 mg/kg: 33%
P388 [15]
  ILS at 0.2 mg/kg: 33%
B16 [16]
  MST: 30 days
B16 [17]
  MST: 32 days
B16 [18]
  MST: 29 days
B16 [19]
  ILS at 0.05 mg/kg: 7%
B16 [20]
  ILS at 0.075 mg/kg: 14%
B16 [21]
  ILS at 0.05 mg/kg: 4%
